Measured values as given in ChEMBL document CHEMBL1130016 (J Med Chem, 1997).

Columns and labels:
[1] = target: Sodium-dependent dopamine transporter (Rattus norvegicus, UniProt P23977); test: In vitro inhibition of [3H]WIN-35 428 binding to dopamine transporter on rat striatal membranes.; format: cell membranes, Membrane
In short: (§1)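 Compounds dissolved in 10% DMSO. Incubation ended by filtration, and filter-bound radioactivity was counted by liquid scintillation at about 35% efficiency for 3H. IC50 values were determined. Mean ± SEM of three independent experiments, each in triplicate.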

[2] = target: Sodium-dependent serotonin transporter (Rattus norvegicus, UniProt P31652); test: In vitro inhibition of [3H]citalopram binding to serotonin transporter on rat striatal membranes.; format: cell membranes, Membrane; in short: as §1
[3] = target: Monoamine transporters; serotonin & dopamine (Rattus norvegicus) (UniProt P31652+P23977); test: Ratio of inhibitory activity against Serotonin Transporter compared to Dopamine Transporter; format: protein assay
In short: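 Selectivity is expressed as SERT/DAT, the ratio of binding values from rat striatal membranes. SERT was labelled with [3H]citalopram and DAT with [3H]WIN 35,428. Binding was ended by filtration and counted by scintillation. Values come from three independent experiments, each run in triplicate.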

Sequence of Sodium-dependent serotonin transporter (P31652 whole entry): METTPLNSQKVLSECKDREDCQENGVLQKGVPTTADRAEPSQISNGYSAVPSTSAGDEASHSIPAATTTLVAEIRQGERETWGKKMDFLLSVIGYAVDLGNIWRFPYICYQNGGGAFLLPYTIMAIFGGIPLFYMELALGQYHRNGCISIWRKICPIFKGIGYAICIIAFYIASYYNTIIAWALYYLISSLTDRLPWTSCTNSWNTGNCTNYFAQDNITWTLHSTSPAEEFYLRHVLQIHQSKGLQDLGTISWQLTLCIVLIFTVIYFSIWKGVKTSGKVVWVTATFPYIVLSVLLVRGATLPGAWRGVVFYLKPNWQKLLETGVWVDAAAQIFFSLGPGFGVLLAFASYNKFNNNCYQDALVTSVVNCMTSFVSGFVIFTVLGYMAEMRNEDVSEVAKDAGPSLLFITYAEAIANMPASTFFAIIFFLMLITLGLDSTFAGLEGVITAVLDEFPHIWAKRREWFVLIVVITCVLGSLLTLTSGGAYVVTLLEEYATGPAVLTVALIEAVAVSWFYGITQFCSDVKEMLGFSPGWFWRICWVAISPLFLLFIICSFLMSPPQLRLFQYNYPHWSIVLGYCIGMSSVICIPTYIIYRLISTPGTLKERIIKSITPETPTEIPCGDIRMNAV
Sequence of Monoamine transporters; serotonin & dopamine (Rattus norvegicus) (P23977 whole entry, looked up): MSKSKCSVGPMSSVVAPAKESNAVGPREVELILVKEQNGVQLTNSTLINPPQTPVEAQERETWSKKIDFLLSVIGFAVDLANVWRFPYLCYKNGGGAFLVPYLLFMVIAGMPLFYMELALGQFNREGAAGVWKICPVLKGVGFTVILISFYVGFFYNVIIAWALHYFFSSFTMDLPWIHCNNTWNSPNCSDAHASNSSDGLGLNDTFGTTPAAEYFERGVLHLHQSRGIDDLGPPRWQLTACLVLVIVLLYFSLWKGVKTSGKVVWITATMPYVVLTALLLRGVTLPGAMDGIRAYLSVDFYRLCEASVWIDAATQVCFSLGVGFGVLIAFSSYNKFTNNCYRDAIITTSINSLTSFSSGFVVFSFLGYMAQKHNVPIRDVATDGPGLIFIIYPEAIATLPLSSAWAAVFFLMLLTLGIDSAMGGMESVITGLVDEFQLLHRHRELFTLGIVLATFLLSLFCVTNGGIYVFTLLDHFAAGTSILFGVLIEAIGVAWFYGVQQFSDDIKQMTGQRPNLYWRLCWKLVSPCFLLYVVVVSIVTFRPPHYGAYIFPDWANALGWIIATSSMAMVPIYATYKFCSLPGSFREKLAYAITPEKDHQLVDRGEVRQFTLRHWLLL
Sequence of Monoamine transporters; serotonin & dopamine (Rattus norvegicus) (P31652 whole entry, looked up): as the sequence (P31652 whole entry) above
Sequence of Sodium-dependent dopamine transporter (P23977 whole entry): as the sequence (P23977 whole entry, looked up) above

## Fc1ccc(CN2CCC(CCOC(c3ccccc3)c3ccc(F)cc3)CC2)cc1 (stereo unspecified)
[1]
  IC50: 0.014 µM
[2]
  IC50: 1.26 µM
[3]
  Ratio: 89

## Brc1ccc(CN2CCC(CCOC(c3ccccc3)c3ccccc3)CC2)cc1
[1]
  IC50: 0.0311 µM
[2]
  IC50: 1.49 µM
[3]
  Ratio: 48

## c1ccc(C(OCCC2CCN(Cc3cccnc3)CC2)c2ccccc2)cc1
[1]
  IC50: 0.0486 µM
[2]
  IC50: 0.68 µM
[3]
  Ratio: 13.9

## Nc1ccc(CN2CCC(CCOC(c3ccccc3)c3ccccc3)CC2)cc1
[1]
  IC50: 0.101 µM
[2]
  IC50: 1.57 µM
[3]
  Ratio: 15.6

## COc1ccc(CN2CCC(CCOC(c3ccccc3)c3ccccc3)CC2)cc1
[1]
  IC50: 0.0278 µM
[2]
  IC50: 1.24 µM
[3]
  Ratio: 45

## c1ccc(CN2CCC(CCOC(c3ccccc3)c3ccccc3)CC2)cc1
[3]
  Ratio: 49

## O=[N+]([O-])c1ccc(CN2CCC(CCOC(c3ccccc3)c3ccccc3)CC2)cc1
[1]
  IC50: 0.0164 µM
[2]
  IC50: 1.77 µM
[3]
  Ratio: 108

## Clc1ccc(CN2CCC(CCOC(c3ccccc3)c3ccccc3)CC2)cc1
[1]
  IC50: 0.0247 µM
[2]
  IC50: 1.61 µM
[3]
  Ratio: 65.1

## c1ccc(C(OCCC2CCN(Cc3cc4ccccc4s3)CC2)c2ccccc2)cc1
[1]
  IC50: 0.172 µM
[2]
  IC50: 1.54 µM
[3]
  Ratio: 8.9

## Fc1ccc(CN2CCC(CCOC(c3ccccc3)c3ccccc3)CC2)cc1Cl
[1]
  IC50: 0.0282 µM
[2]
  IC50: 2.53 µM
[3]
  Ratio: 90

## Cc1ccc(CN2CCC(CCOC(c3ccccc3)c3ccccc3)CC2)cc1
[1]
  IC50: 0.023 µM
[2]
  IC50: 1.39 µM
[3]
  Ratio: 60.4

## c1ccc(C(OCCC2CCN(Cc3cccnc3)CC2)c2cccs2)cc1 (stereo unspecified)
[1]
  IC50: 0.0583 µM
[2]
  IC50: 0.927 µM
[3]
  Ratio: 15.9

## Fc1ccc(CN2CCC(CCOC(c3ccccc3)c3ccccc3)CC2)cc1
[2]
  IC50: 1.92 µM
[3]
  Ratio: 112

## Fc1ccc(CN2CCC(CCOC(c3ccccc3)c3cccs3)CC2)cc1 (stereo unspecified)
[1]
  IC50: 0.0138 µM
[2]
  IC50: 1.39 µM
[3]
  Ratio: 100

## Fc1ccc(CN2CCC(CCOC(c3ccccc3)c3ccc(Cl)cc3)CC2)cc1 (stereo unspecified)
[1]
  IC50: 0.0524 µM
[2]
  IC50: 1.81 µM
[3]
  Ratio: 34.4

## Clc1ccc(CN2CCC(CCOC(c3ccccc3)c3ccccc3)CC2)cc1Cl
[1]
  IC50: 0.0857 µM
[2]
  IC50: 2.88 µM
[3]
  Ratio: 33.6

## c1ccc(C(OCCC2CCN(Cc3cccs3)CC2)c2ccccc2)cc1
[1]
  IC50: 0.0593 µM
[2]
  IC50: 1.25 µM
[3]
  Ratio: 21

## c1ccc(CN2CCC(CCOC(c3ccccc3)c3cccs3)CC2)cc1 (stereo unspecified)
[1]
  IC50: 0.0272 µM
[2]
  IC50: 0.741 µM
[3]
  Ratio: 27
